Data taken from ChEMBL document CHEMBL4811308, “Design, synthesis and broad spectrum antibreast cancer activity of diarylindoles via induction of apoptosis in aggressive breast cancer cells” (Bioorg Med Chem, 2021).
The source made the active and inactive calls. The calls are words filed in the database; no cut-off is given here.

Assays:
HEK293 = assay: Cytotoxicity against human HEK293 cells assessed as reduction in cell viability incubated for 24 hrs by MTT assay; type: cell-based; settings: HEK293, 24 h
How it was run: (§1)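 MTT viability: cells seeded at 1 × 10^4/well, grown 24 h, then exposed to a concentration range of compound for 24 h. MTT (5 mg/mL stock) added for 3 h, formazan dissolved in DMSO, absorbance read at 540 nm.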

MDA-MB-231 [1] = assay: Induction in caspase-mediated apoptosis in human MDA-MB-231 cells assessed as decrease in cell viability at 2 uM incubated for 24 hrs in presence of Z-VAD-FMK by MTT assay; type: functional, cell-based
How it was run: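 MDA-MB-231 cells pretreated 2 h with 50 µM Z-VAD-FMK, then exposed to 2 µM compound for 24 h. Viability by MTT (3 h), formazan in DMSO, absorbance at 540 nm. Three independent experiments, mean ± S.E.M.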

MDA-MB-231 [2] = assay: Induction of apoptosis in human MDA-MB-231 cells assessed as viable cells at 4 uM incubated for 24 hrs by annexin-V-FITC and PI staining based flow cytometry analysis (reference value: 95.27 to 97.16 %); type: functional; settings: read-out: Activity
MDA-MB-231 [3] = assay: Induction of apoptosis in human MDA-MB-231 cells assessed as necrotic cells at 2 uM incubated for 24 hrs by annexin-V-FITC and PI staining based flow cytometry analysis (reference value: 0.01 to 0.8 %); type: functional
MDA-MB-231 [4] = assay: Induction of cell cycle arrest in human MDA-MB-231 cells assessed as accumulation at G2/M phase at 6 uM incubated for 24 hrs by PI staining based flow cytometry analysis (reference value: 4.35 to 19.56 %); type: functional
MDA-MB-231 [5] = assay: Induction of cell cycle arrest in human MDA-MB-231 cells assessed as accumulation at G0/G1 phase at 2 uM incubated for 24 hrs by PI staining based flow cytometry analysis (reference value: 23.74 to 46.27 %); type: functional
MCF7 = assay: Cytotoxicity against human MCF7 cells assessed as reduction in cell viability incubated for 24 hrs by MTT assay; type: functional, cell-based; settings: MCF7, 24 h; how it was run: as §1
MDA-MB-231 [6] = assay: Induction of apoptosis in human MDA-MB-231 cells assessed as viable cells at 6 uM incubated for 24 hrs by annexin-V-FITC and PI staining based flow cytometry analysis (reference value: 95.27 to 97.16 %); type: functional; settings: read-out: Activity
MDA-MB-231 [7] = assay: Induction of cell cycle arrest in human MDA-MB-231 cells assessed as accumulation at G0/G1 phase at 6 uM incubated for 24 hrs by PI staining based flow cytometry analysis (reference value: 23.74 to 46.27 %); type: functional
MDA-MB-231 [8] = assay: Induction of cell cycle arrest in human MDA-MB-231 cells assessed as accumulation at S phase at 2 uM incubated for 24 hrs by PI staining based flow cytometry analysis (reference value: 40.37 to 57.89 %); type: functional
MDA-MB-231 [9] = assay: Induction of cell cycle arrest in human MDA-MB-231 cells assessed as accumulation at G2/M phase at 4 uM incubated for 24 hrs by PI staining based flow cytometry analysis (reference value: 4.35 to 19.56 %); type: functional
MDA-MB-231 [10] = assay: Induction of apoptosis in human MDA-MB-231 cells assessed as late apoptotic cells at 6 uM incubated for 24 hrs by annexin-V-FITC and PI staining based flow cytometry analysis (reference value: 0.28 to 0.84 %); type: functional
MDA-MB-231 [11] = assay: Induction of apoptosis in human MDA-MB-231 cells assessed as late apoptotic cells at 4 uM incubated for 24 hrs by annexin-V-FITC and PI staining based flow cytometry analysis (reference value: 0.28 to 0.84 %); type: functional
[12] = target: T1, Estrogen receptor (Homo sapiens) (UniProt P03372); assay: Transactivation of ERalpha (unknown origin) transfected in human MDA-MB-231 cells at 1 uM by dual luciferase receptor assay; type: cell-based
T1 sequence (whole entry): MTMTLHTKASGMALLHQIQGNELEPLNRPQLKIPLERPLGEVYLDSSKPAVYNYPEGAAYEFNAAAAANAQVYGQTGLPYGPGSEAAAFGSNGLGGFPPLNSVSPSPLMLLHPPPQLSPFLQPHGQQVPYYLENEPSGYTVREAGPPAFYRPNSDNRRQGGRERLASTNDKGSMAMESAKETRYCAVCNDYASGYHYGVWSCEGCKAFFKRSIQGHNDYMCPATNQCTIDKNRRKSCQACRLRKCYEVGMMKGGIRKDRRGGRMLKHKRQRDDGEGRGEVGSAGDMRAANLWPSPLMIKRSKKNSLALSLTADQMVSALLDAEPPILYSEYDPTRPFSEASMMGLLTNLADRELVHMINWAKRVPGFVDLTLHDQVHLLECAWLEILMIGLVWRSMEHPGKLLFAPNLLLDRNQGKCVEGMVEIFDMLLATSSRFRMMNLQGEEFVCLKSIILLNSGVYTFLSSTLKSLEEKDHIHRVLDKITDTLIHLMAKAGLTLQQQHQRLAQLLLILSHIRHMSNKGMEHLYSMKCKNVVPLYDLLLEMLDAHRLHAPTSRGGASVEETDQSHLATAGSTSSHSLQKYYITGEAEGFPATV
How it was run: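 MDA-MB-231 cells grown to 80-90% confluency, transfected with 500 ng of ERα (pSG5 mERα) or ERβ (pSG5-hERβ) expression vector plus pRL-SV40 Renilla for normalization, then reseeded. Cells incubated with E2 (100 nM), compound at 1 µM, or tamoxifen at 1 µM. Dual luciferase readout reported as percent normalized RLU, triplicate experiments with three replicates each.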

MDA-MB-231 [13] = assay: Induction of apoptosis in human MDA-MB-231 cells assessed as early apoptotic cells at 6 uM incubated for 24 hrs by annexin-V-FITC and PI staining based flow cytometry analysis (reference value: 0.28 to 4.68 %); type: functional
How it was run: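 MDA-MB-231 cells (1 × 10^6) grown 24 h in six-well plates, then treated for 24 h. Cells trypsinized, PBS-washed and stained with Annexin V-FITC/PI in binding buffer for 10 min in the dark at room temperature. Early/late apoptotic fractions quantified by flow cytometry.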

MDA-MB-231 [14] = assay: Cytotoxicity against human MDA-MB-231 cells assessed as reduction in cell viability incubated for 24 hrs by MTT assay; type: functional, cell-based; settings: MDA-MB-231, 24 h; how it was run: as §1
MDA-MB-231 [15] = assay: Induction of cell cycle arrest in human MDA-MB-231 cells assessed as accumulation at S phase at 4 uM incubated for 24 hrs by PI staining based flow cytometry analysis (reference value: 40.37 to 57.89 %); type: functional
MDA-MB-231 [16] = assay: Induction of apoptosis in human MDA-MB-231 cells assessed as necrotic cells at 6 uM incubated for 24 hrs by annexin-V-FITC and PI staining based flow cytometry analysis (reference value: 0.01 to 0.8 %); type: functional
MDA-MB-231 [17] = assay: Induction of cell cycle arrest in human MDA-MB-231 cells assessed as accumulation at G2/M phase at 2 uM incubated for 24 hrs by PI staining based flow cytometry analysis (reference value: 4.35 to 19.56 %); type: functional

Compound | IC50 (HEK293) | Activity (MDA-MB-231 [1]) | viability at 4 µM (MDA-MB-231 [2]) | Activity (MDA-MB-231 [3]) | Activity (MDA-MB-231 [4]) | Activity (MDA-MB-231 [5]) | IC50 (MCF7) | viability at 6 µM (MDA-MB-231 [6]) | Activity (MDA-MB-231 [7]) | Activity (MDA-MB-231 [8]) | Activity (MDA-MB-231 [9]) | Activity (MDA-MB-231 [10]) | Activity (MDA-MB-231 [11]) | Activity [12] | Activity (MDA-MB-231 [13]) | IC50 (MDA-MB-231 [14]) | Activity (MDA-MB-231 [15]) | Activity (MDA-MB-231 [16]) | Activity (MDA-MB-231 [17])
COc1ccc2c(c1)c(Cc1ccc(OCCN(C)C)cc1)c(-c1cc(OC)c(OC)c(OC)c1)n2Cc1ccc(OCCN(C)C)cc1 | 24.5 µM | inactive | 58.3% | 2.34% | 0% | 60.43% | 4.48 µM | 36.2% | 64.37% | 38.78% | 0.22% | 15.1% | 20.05% | inactive | 39.6% | 3.78 µM | 38.65% | 9.08% | 0.79%
COc1ccc2c(c1)c(Cc1ccc(OCCN3CCCCC3)cc1)c(-c1cc(OC)c(OC)c(OC)c1)n2Cc1ccc(OCCN2CCCCC2)cc1 | 30.5 µM | Active | 56% | 2.01% | 8.91% | 53.25% | 6.48 µM | 44.6% | 59.19% | 34.3% | 15.43% | 37.67% | 26.25% | inactive | 17.19% | 2.42 µM | 29.41% | 0.55% | 12.45%
COc1ccc2c(c1)c(Cc1ccc(OC(C)CN(C)C)cc1)c(-c1cc(OC)c(OC)c(OC)c1)n2Cc1ccc(OC(C)CN(C)C)cc1 (stereo unspecified) | 21.8 µM | inactive | 53.2% | 3.43% | 8.37% | 46.32% | 7.06 µM | 45.8% | 49.36% | 40.83% | 9.55% | 26.15% | 15.18% | inactive | 20.52% | 3.88 µM | 40.83% | 7.58% | 12.85%
CCN(CC)CCOc1ccc(Cc2c(-c3cc(OC)c(OC)c(OC)c3)n(Cc3ccc(OCCN(CC)CC)cc3)c3ccc(OC)cc23)cc1 | 25.4 µM | Active | 77.9% | 4.3% | 5.84% | 51.72% | 6.36 µM | 69.7% | 57.6% | 38.21% | 8.09% | 14.25% | 14.66% | inactive | 14.01% | 2.34 µM | 38.03% | 2.09% | 10.07%
